# ChEMBL document CHEMBL4014288, “Targeted Antibiotic Delivery: Selective Siderophore Conjugation with Daptomycin Confers Potent Activity against Multidrug Resistant Acinetobacter baumannii Both in Vitro and in Vivo” (J Med Chem, 2017)
# Activity calls are given as the source filed them. The rule behind the calls is not given here.
# What was measured:
# Mus musculus = assay: Toxicity in ICR mouse at 250 mg/kg, iv after 21 to 22 days; type: organism-based; details: in vivo
# Acinetobacter baumannii [1] = assay: Antibacterial activity against Acinetobacter baumannii ATCC 17961 after 18 hrs by broth microdilution method; type: functional; details: ATCC 17961, 18 h
# Acinetobacter baumannii [2] = assay: Antibacterial activity against Acinetobacter baumannii ARC 3486 after 18 hrs by broth microdilution method; type: functional; details: ARC 3486, 18 h
# Pseudomonas aeruginosa = assay: Antibacterial activity against Pseudomonas aeruginosa PAO1 after 18 hrs by broth microdilution method; type: functional; details: PAO1, 18 h
# Burkholderia multivorans = assay: Antibacterial activity against Burkholderia multivorans AU0100 after 18 hrs by broth microdilution method; type: functional; details: AU0100, 18 h
# Staphylococcus aureus [3] = assay: Antibacterial activity against Staphylococcus aureus SG511 after 18 hrs by broth microdilution method; type: functional; details: SG511, 18 h
# Staphylococcus aureus [4] = assay: Antibacterial activity against Staphylococcus aureus ATCC 11632 after 18 hrs by broth microdilution method; type: functional; details: ATCC 11632, 18 h
# Escherichia coli = assay: Antibacterial activity against Escherichia coli DCO after 18 hrs by broth microdilution method; type: functional
# Acinetobacter baumannii [5] = assay: Antibacterial activity against Acinetobacter baumannii ATCC BAA 1710 after 18 hrs by broth microdilution method; type: functional; details: ATCC BAA 1710, 18 h
# Acinetobacter baumannii [6] = assay: Antibacterial activity against Acinetobacter baumannii ATCC BAA 1793 after 18 hrs by broth microdilution method; type: functional; details: ATCC BAA 1793, 18 h
# Acinetobacter baumannii [7] = assay: Antibacterial activity against Acinetobacter baumannii ATCC BAA 1800 after 18 hrs by broth microdilution method; type: functional; details: ATCC BAA 1800, 18 h
# Acinetobacter baumannii [8] = assay: Antibacterial activity against Acinetobacter baumannii ARC 3484 after 18 hrs by broth microdilution method; type: functional; details: ARC 3484, 18 h
# Acinetobacter baumannii [9] = assay: Antibacterial activity against Acinetobacter baumannii ARC 5079 after 18 hrs by broth microdilution method; type: functional; details: ARC 5079, 18 h
# Acinetobacter baumannii [10] = assay: Antibacterial activity against Acinetobacter baumannii ARC 5081 after 18 hrs by broth microdilution method; type: functional; details: ARC 5081, 18 h
# Acinetobacter baumannii [11] = assay: Antibacterial activity against Acinetobacter baumannii ATCC 19606 after 18 hrs by broth microdilution method; type: functional; details: ATCC 19606, 18 h
# Acinetobacter baumannii [12] = assay: Antibacterial activity against Acinetobacter baumannii ATCC BAA 1797 after 18 hrs by broth microdilution method; type: functional; details: ATCC BAA 1797, 18 h
# Acinetobacter baumannii [13] = assay: Antibacterial activity against Acinetobacter baumannii ATCC 17961 infected in ICR mouse assessed as mouse survival rate at 25 mg/kg, iv administered at 30 mins and 24.5 hrs post infection measured 7 days post infection relative to vehicle-treated control; type: functional; details: ATCC 17961, iv
# In short: (§1)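 Sepsis model in 6- to 8-week-old female ICR mice infected intraperitoneally with A. baumannii ATCC 17961. Treatment given intravenously at 30 min and again at 24.5 h after infection, at 25, 10 or 5 mg/kg. Saline vehicle group as control. Five mice per dose group and six in the vehicle group. Read-out was survival.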
# Acinetobacter baumannii [14] = assay: Antibacterial activity against Acinetobacter baumannii ATCC 17961 infected in ICR mouse assessed as mouse survival rate at 10 mg/kg, iv administered at 30 mins and 24.5 hrs post infection measured 7 days post infection relative to vehicle-treated control; type: functional; details: ATCC 17961, iv; in short: as §1
# Acinetobacter baumannii [15] = assay: Antibacterial activity against Acinetobacter baumannii ATCC 17961 infected in ICR mouse assessed as mouse survival rate at 5 mg/kg, iv administered at 30 mins and 24.5 hrs post infection measured 7 days post infection relative to vehicle-treated control; type: functional; details: ATCC 17961, iv; in short: as §1
# [16] = Binding affinity to ferric ion
# [17] = Binding affinity to ferric ion at 5 mg after 18 hrs by LC-MS analysis
# In short: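 Ferric complex made by adding Fe(acac)3 (1.1 mg) in MeOH (1 mL) to conjugate (5.0 mg) in MeOH (1 mL). Analysed by LC on a C18 column (2.2 μm particles) at 40 °C, with a water/acetonitrile mobile phase. UV-vis diode-array detection over 190−400 nm, plus MS.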
# Acinetobacter baumannii [18] = assay: Antibacterial activity against Acinetobacter baumannii ATCC 17961 infected in ICR mouse assessed as mouse survival rate at 50 mg/kg, iv administered at 30 mins and 24.5 hrs post infection measured 7 days post infection; type: functional, organism-based
# In short: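 Female ICR mice, 6 to 8 weeks old, infected intraperitoneally with A. baumannii ATCC 17961 (sepsis model). Treatments were given intravenously at 30 min and 24.5 h after infection, with saline as vehicle. Survival was scored as the fraction of mice alive per group (3 to 6 mice per group).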
MIC (Acinetobacter baumannii [1]) [µM],MIC (Acinetobacter baumannii [2]) [µM],MIC (Acinetobacter baumannii [5]) [µM],MIC (Acinetobacter baumannii [6]) [µM],MIC (Acinetobacter baumannii [7]) [µM],MIC (Acinetobacter baumannii [8]) [µM],MIC (Acinetobacter baumannii [9]) [µM],MIC (Acinetobacter baumannii [10]) [µM],MIC (Acinetobacter baumannii [12]) [µM],SMILES,MIC (Pseudomonas aeruginosa) [µM],MIC (Burkholderia multivorans) [µM],MIC (Staphylococcus aureus [3]) [µM],MIC (Staphylococcus aureus [4]) [µM],MIC (Escherichia coli) [µM],MIC (Acinetobacter baumannii [11]) [µM],also measured
–,–,–,–,–,–,–,–,–,CCCCCCCCCC(=O)N[C@@H](Cc1c[nH]c2ccccc12)C(=O)N[C@H](CC(N)=O)C(=O)N[C@@H](CC(=O)O)C(=O)N[C@@H]1C(=O)NCC(=O)N[C@@H](CCCNC(=O)CCCC(=O)N(O)CCCCCNC(=O)CCC(=O)N(CCCCNC(=O)c2cccc(O)c2O)CCCNC(=O)c2cccc(O)c2O)C(=O)N[C@@H](CC(=O)O)C(=O)N[C@H](C)C(=O)N[C@@H](CC(=O)O)C(=O)NCC(=O)N[C@H](CO)C(=O)N[C@@H]([C@@H](C)CC(=O)O)C(=O)N[C@@H](CC(=O)c2ccccc2N)C(=O)O[C@@H]1C [listing 1 of 2 here],–,–,–,–,–,–,Activity (Mus musculus): Non-Toxic
> 50,> 50,> 50,> 50,> 50,> 50,> 50,> 50,> 50,CCCCCCCCCC(=O)N[C@@H](Cc1c[nH]c2ccccc12)C(=O)N[C@@H](CC(N)=O)C(=O)N[C@@H](CC(=O)O)C(=O)N[C@@H]1C(=O)NCC(=O)N[C@@H](CCCNC(=O)CCCC(=O)N(CCCCCNC(=O)CCC(=O)N(CCCCNC(=O)c2cccc(OCc3ccccc3)c2OCc2ccccc2)CCCNC(=O)c2cccc(OCc3ccccc3)c2OCc2ccccc2)OCc2ccccc2)C(=O)N[C@@H](CC(=O)O)C(=O)N[C@H](C)C(=O)N[C@@H](CC(=O)O)C(=O)NCC(=O)N[C@H](CO)C(=O)N[C@@H]([C@@H](C)CC(=O)O)C(=O)N[C@@H](CC(=O)c2ccccc2N)C(=O)O[C@@H]1C,–,–,–,–,–,> 50,Activity [16]: inactive
–,–,–,–,–,–,–,–,–,CCCCCCCCCC(=O)N[C@@H](Cc1c[nH]c2ccccc12)C(=O)N[C@@H](CC(N)=O)C(=O)N[C@@H](CC(=O)O)C(=O)N[C@@H]1C(=O)NCC(=O)N[C@@H](CCCNC(=O)CCCC(=O)N(O)CCCCCNC(=O)CCC(=O)N(CCCCNC(=O)c2cccc(O)c2O)CCCNC(=O)c2cccc(O)c2O)C(=O)N[C@@H](CC(=O)O)C(=O)N[C@H](C)C(=O)N[C@@H](CC(=O)O)C(=O)NCC(=O)N[C@H](CO)C(=O)N[C@@H]([C@@H](C)CC(=O)O)C(=O)N[C@@H](CC(=O)c2ccccc2N)C(=O)O[C@@H]1C,–,–,–,–,–,–,Activity [17]: Active
1.7,> 50,> 50,> 50,> 50,> 27,> 50,> 50,27,NCC[C@H](O)C(=O)N[C@@H]1C[C@H](N)[C@@H](O[C@H]2O[C@H](CN)[C@@H](O)[C@H](O)[C@H]2O)[C@H](O)[C@H]1O[C@H]1O[C@H](CO)[C@@H](O)[C@H](N)[C@H]1O [AMIKACIN],–,–,–,–,–,3.4,–
> 100,> 100,> 100,> 100,> 100,> 100,> 100,> 100,> 100,CCCCCCCCCC(=O)N[C@@H](Cc1c[nH]c2ccccc12)C(=O)N[C@@H](CC(N)=O)C(=O)N[C@@H](CC(=O)O)C(=O)N[C@@H]1C(=O)NCC(=O)N[C@@H](CCCN)C(=O)N[C@@H](CC(=O)O)C(=O)N[C@H](C)C(=O)N[C@@H](CC(=O)O)C(=O)NCC(=O)N[C@H](CO)C(=O)N[C@@H]([C@H](C)CC(=O)O)C(=O)N[C@@H](CC(=O)c2ccccc2N)C(=O)O[C@@H]1C [DAPTOMYCIN],> 100,> 100,0.05,0.4,> 100,–,Activity (Acinetobacter baumannii [18]): inactive

SMILES,MIC (Acinetobacter baumannii [1]) [µM],MIC (Acinetobacter baumannii [2]) [µM],MIC (Acinetobacter baumannii [5]) [µM],MIC (Acinetobacter baumannii [6]) [µM],MIC (Acinetobacter baumannii [7]) [µM],MIC (Acinetobacter baumannii [8]) [µM],MIC (Acinetobacter baumannii [9]) [µM],MIC (Acinetobacter baumannii [10]) [µM],MIC (Acinetobacter baumannii [12]) [µM],MIC (Pseudomonas aeruginosa) [µM],MIC (Burkholderia multivorans) [µM],MIC (Staphylococcus aureus [3]) [µM],MIC (Staphylococcus aureus [4]) [µM],MIC (Escherichia coli) [µM],MIC (Acinetobacter baumannii [11]) [µM],also measured
CCCCCCCCCC(=O)N[C@@H](Cc1c[nH]c2ccccc12)C(=O)N[C@H](CC(N)=O)C(=O)N[C@@H](CC(=O)O)C(=O)N[C@@H]1C(=O)NCC(=O)N[C@@H](CCCNC(=O)CCCC(=O)N(O)CCCCCNC(=O)CCC(=O)N(CCCCNC(=O)c2cccc(O)c2O)CCCNC(=O)c2cccc(O)c2O)C(=O)N[C@@H](CC(=O)O)C(=O)N[C@H](C)C(=O)N[C@@H](CC(=O)O)C(=O)NCC(=O)N[C@H](CO)C(=O)N[C@@H]([C@@H](C)CC(=O)O)C(=O)N[C@@H](CC(=O)c2ccccc2N)C(=O)O[C@@H]1C [listing 2 of 2 here],0.4,0.4,0.8,0.8,0.8,0.4,0.8,0.4,0.8,> 100,> 100,6,12.5,> 100,0.8,survival at 25 mg/kg (Acinetobacter baumannii [13]): 80%; survival at 10 mg/kg (Acinetobacter baumannii [14]): 80%; survival at 5 mg/kg (Acinetobacter baumannii [15]): 20%
O=C(O)c1cn(C2CC2)c2cc(N3CCNCC3)c(F)cc2c1=O [CIPROFLOXACIN],0.2,> 25,> 25,> 25,> 25,> 25,> 25,> 25,> 25,0.5,> 25,0.5,0.5,0.5,0.8,–
